Assay results as given in ChEMBL document CHEMBL1122071, “Avermectin acyl derivatives with anthelmintic activity” (1982).

What was measured:
Format in all cases: functional
[1] = test system: Teladorsagia circumcincta; experiment: Anthelmintic efficacy against adult Ostertagia circumcincta (O. c) in sheep at dose of 0.25 mg/kg administered orally; 60-89%
Outline: (§1)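 Lambs experimentally infected with mixed gastrointestinal nematodes (H. contortus, O. circumcincta, T. axei, T. colubriformis, C. oncophora, Oe. columbianum) were dosed orally, 1–3 sheep per dose. An untreated infected group of 6 was included, with worm burdens given as the geometric mean number of worms per lamb. Efficacy was scored against adult and, where listed, EL4 stages.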

[2] = test system: Trichostrongylus colubriformis; experiment: Anthelmintic efficacy against Trichostrongylus colubriformis (T.c) in sheep at dose of 0.25 mg/kg administered orally; 60-89%; outline: as §1
Cooperia oncophora = experiment: Anthelmintic efficacy against adult Cooperia oncopphora (C.o) in sheep at dose of 0.25 mg/kg administered orally; 60-89%; outline: as §1
[3] = test system: Oesophagostomum columbianum; experiment: Anthelmintic efficacy against Oseophagostomum columbianum (Oe. c) in sheep at dose of 0.25 mg/kg administered orally; settings: route oral; outline: as §1
Haemonchus contortus = experiment: Anthelmintic efficacy against adult Haemonchus contortus (H.c) in sheep at dose of 0.25 mg/kg administered orally; settings: route oral; outline: as §1
Trichostrongylus axei = experiment: Anthelmintic efficacy against Trichostrongylus axei (T.a) in sheep at dose of 0.25 mg/kg administered orally; 20-59%; outline: as §1
[4] = test system: Trichostrongylus colubriformis; experiment: Minimal dose necessary to eliminate > 83% of Trichostrongylus colubriformis infection in gerbils

Structure (SMILES): CC[C@H](C)[C@H]1O[C@]2(CC(OC(C)=O)[C@@H]1C)C[C@@H]1C[C@@H](C/C=C(\C)[C@@H](OC3CC(OC)C(OC4CC(OC)C(OC(C)=O)C(C)O4)C(C)O3)[C@@H](C)/C=C/C=C3\CO[C@@H]4[C@H](OC)C(C)=C[C@@H](C(=O)O1)[C@]34O)O2 (some centres not stated)
- Efficacy [1]: 60%
- Efficacy [2]: 60%
- Efficacy (Cooperia oncophora): 60%
- Efficacy [3]: >90%
- Efficacy (Haemonchus contortus): >90%
- Efficacy (Trichostrongylus axei): 20%
- Dose [4]: 0.5 mg/kg
